The target of the experiment is M18 aspartyl aminopeptidase (Plasmodium falciparum 3D7). Kind of experiment: PfM18AAP enzyme inhibitors, dose response, counter-screen for PfM17LAP inhibitor project, biochemical, QFRET fluorogenic substrate, set 2 (AID 602218). The settings on record: recombinant PfM18AAP, H-Glu-NHMec fluorogenic cleavage. The essentials: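 Test system: recombinant P. falciparum M18 aminopeptidase. Input: 5 µg/mL rPFM18AAP final enzyme concentration. Buffer or medium: pH 7.5 Tris buffer, 2 mM CoCl2. Compound: 10 concentrations, 1:2 steps, top 100 µM. Times: 90 min reaction, room temperature. Detection: released NHMec fluorescence, excitation 370 nm, emission 460 nm. Controls: full-reaction and no-enzyme wells. Replicates: triplicate.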

The source of these data is PubChem BioAssay AID602218 (Southern Research Specialized Biocontainment Screening …, 2012).

Each structure is given as a SMILES string. Results filed as inconclusive are left out. Active and inactive are the calls of the source.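 Rule for the calls: active = inhibition of at least 30% at any tested concentration; inactive = the rest, inconclusive results apart.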

Turning to `O=C(Cc1ccc(OCc2ccccc2)cc1)NO`, the IC50 is 9.64 µM.
Turning to `CCCOc1ccc(CC(=O)OC)cc1`, the inhibition entry (at 100 µM (top of the series)) is “inactive”.
Regarding `CCCCc1ccc(CC(=O)NO)cc1`, the IC50 was 13.7 µM.
With `O=C(Cc1ccc(Oc2ccccc2)cc1)NO`, the IC50 was 7.13 µM.
Regarding `CCOc1ccc(CC(=O)NO)cc1`, the IC50 is 34.1 µM.
As to `CCCCOc1ccc(CNc2c(N(O)Cc3ccccc3)c(=O)c2=O)cc1`, the inhibition result (at 25 µM (top of the series)) was “inactive”.
For the compound `CCCCCCCCCC(=O)NO`, the IC50 is 18 µM.
Take `COc1ccc(CCCC(=O)NO)cc1`: the IC50 was 14.6 µM.
The same measure, in the same setting: to `CC(C)(C(=O)NO)c1ccccc1` belongs 54.6 µM; to `CCCCOc1ccc(CC(=O)N(C)O)cc1`, 40.2 µM; to `CCCCOc1ccc(CC(=O)NO)cc1`, 10 µM.
Same read-out and setting: the figure for `O=C(Cc1ccc2c(c1)CCCC2)NO` is 8.93 µM; for `CC(C)COc1ccc(CC(=O)NO)cc1` it is 11.4 µM.
Take `CCCCOc1ccc(CCC(=O)NO)cc1`: the IC50 is 18.5 µM.
On the same count and under the same terms, the figure for `Cc1ccc(CC(=O)NO)cc1` is 33.6 µM.
As to `COC(=O)Cc1ccc(OCCN(C)C)cc1`, the inhibition result (at 100 µM (top of the series)) was “inactive”.
For the compound `CCCCOc1ccc(C(=O)NO)cc1`, the IC50 was 12.7 µM.
Turning to `O=C(NO)c1cccc2ccccc12`, the IC50 was 10.1 µM.
As to `CN(O)C(=O)Cc1ccc(OCc2ccccc2)cc1`, the IC50 was 29.2 µM.
Consider `CCCCOc1ccc(CC(=O)O)cc1`, for which the inhibition result (at 100 µM (top of the series)) is “inactive”.
For `COc1ccc(CC(=O)NO)cc1`, the IC50 is 16.4 µM.
On to `CCCCOc1ccc(CNc2c(N(C)O)c(=O)c2=O)cc1`, for which the IC50 was 65.4 µM.
